The record followed here is ChEMBL document CHEMBL1641374, “Synthesis of antiproliferative flavones from calycopterin, major flavonoid of Calycopteris floribunda Lamk” (Bioorg Med Chem, 2011).

pIC50: −log10 of the molar value. The source made the active and inactive calls. The rule behind the calls is not given here. A value given as a limit tells only on which side of the number the result lay.

Test [1] has as its system HL-60. Description: Induction of apoptosis in human HL60 cells assessed as induction of caspase 3/7 activation at 100 uM. Type of test: functional, cell-based. In a few lines:
(§1)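 HL60 cells (20,000/well) were treated 24 and 48 h with compounds in DMSO. Vehicle and doxorubicine served as controls. Fluorescence (ex 360/em 465 nm) was followed over 3 h.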

The test system of test [2] is KB. As to the kind of experiment: Cytotoxicity against human KB cells at 10^-6 M after 72 hrs by MTS assay. The test is classed as functional. The method, boiled down:
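KB cells in D-MEM with 10% FCS were seeded at 600 cells/well and dosed 24 h later with flavone at 10^-6 M in DMSO. Controls received DMSO at 1% final. After 72 h, MTS was added for 3 h at 37 °C and A490 read in triplicate. Growth inhibition (%) = (1 − OD treated/OD control)×100.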
On the technique in general: Tetrazolium assays rely on reduction of a dye to a coloured formazan, in cell work by metabolically active cells.

The species named for the next test is Ovis aries. Description: Inhibition of sheep brain tubulin polymerization after 5 mins. In a few lines: (§2)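 Sheep brain microtubule proteins were purified by two assembly/disassembly cycles (37 °C/0 °C) in 100 mM MES pH 6.6, 1 mM EGTA, 0.5 mM MgCl2. Polymerization rate was followed by turbidity at 350 nm, with deoxypodophyllotoxin as reference. Compounds were tested at ~2×10^-5 M for % inhibition, with IC50 determined for selected compounds.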

The subject of test [3] is HL-60. As to the kind of experiment: Induction of apoptosis in human HL60 cells assessed as induction of caspase 3/7 activation at 100 uM relative to control. The test is classed as functional. In a few lines: as §1
A short description of test [4]: Inhibition of sheep brain tubulin polymerization at 2x10'-5 M after 5 mins. The arrangement: species or system Ovis aries. In a few lines:
as §2

The test system of test [5] is KB. As to the kind of experiment: Cytotoxicity against human KB cells after 72 hrs by MTS assay. The test is classed as functional, cell-based.

On to `COc1ccc(-c2oc3c(OC)c(OC)c(OC)c(OC)c3c(=O)c2OC)cc1N`, for which, in the test with HL-60 [1], the result was inactive. Moreover, in the test with KB [2], the Activity is on record as 17%. Moreover, in the test listed under Ovis aries, the inhibition was determined as 5%. Take `COc1c(OC)c(O)c2c(=O)c(OC)c(-c3ccc(O)cc3)oc2c1OC` [CALYCOPTERIN]: in the test with KB [2], the Activity turned out to be 0%. Take `COc1ccc(-c2oc3c(OC)c(OC)c(OC)c(O)c3c(=O)c2OC)cc1-c1cc(-c2oc3c(OC)c(OC)c(OC)c(O)c3c(=O)c2OC)ccc1OC`: the Activity result in the test with KB [2] is on record as “<=13%”.

`COc1ccc(-c2oc3c(OC)c(OC)c(OC)c(O)c3c(=O)c2OC)cc1CO`: the Activity entry in the test with KB [2] is recorded as “<=13%”. Take `COc1ccc(-c2oc3c(OC)c(OC)c(OC)c(O)c3c(=O)c2OC)cc1C=O`: the Activity entry in the test with KB [2] is given as “<=13%”.

On to `COc1ccc(-c2oc3c(OC)c(OC)c(OC)cc3c(=O)c2OC)cc1N`, for which, in the test with HL-60 [3], the “fold change (FC)” value amounted to 3.1. In the test with KB [2], this molecule came in with an Activity of 84%. For the same molecule, the pIC50 in test [4] was 4.92; in the test on KB [5] it was 7.11. In the test on KB [2], `COc1ccc(-c2oc3c(OC)c(OC)c(OC)c(O)c3c(=O)c2OC)cc1[N+](=O)[O-]` had an Activity of 13%. `COc1ccc(-c2oc3c(O)c(OC)c(OC)c(O)c3c(=O)c2OC)cc1N` returned an Activity with KB [2] of 34%. The pIC50 with KB [5] is < 5.00.

As to `COc1ccc(-c2oc3c(OC)c(OC)c(OC)c(O)c3c(=O)c2OC)cc1I`, in the test on KB [2], the Activity entry is listed as “<=13%”. Still for that read-out and setting: the result for `COc1c(I)cc(-c2oc3c(OC)c(OC)c(OC)c(O)c3c(=O)c2OC)cc1I` reads “<=13%”; that for `COc1ccc(-c2oc3c(OC)c(OC)c(OC)c(O)c3c(=O)c2OC)cc1N(C)C`, 13%.

A word on the inhibition: it is the drop in the measured response relative to a control, in per cent. A word on the pIC50: it is −log10 of the IC50, conventionally taken in molar units.
